Results on five compounds are retold here after ChEMBL document CHEMBL4002602, “Design, Synthesis of Novel, Potent, Selective, Orally Bioavailable Adenosine A2A Receptor Antagonists and Their Biological Evaluation” (J Med Chem, 2017).

Data set [1] concerns the target T1, Adenosine receptor A1 (Homo sapiens) (UniProt P30542).
T1 sequence (whole entry): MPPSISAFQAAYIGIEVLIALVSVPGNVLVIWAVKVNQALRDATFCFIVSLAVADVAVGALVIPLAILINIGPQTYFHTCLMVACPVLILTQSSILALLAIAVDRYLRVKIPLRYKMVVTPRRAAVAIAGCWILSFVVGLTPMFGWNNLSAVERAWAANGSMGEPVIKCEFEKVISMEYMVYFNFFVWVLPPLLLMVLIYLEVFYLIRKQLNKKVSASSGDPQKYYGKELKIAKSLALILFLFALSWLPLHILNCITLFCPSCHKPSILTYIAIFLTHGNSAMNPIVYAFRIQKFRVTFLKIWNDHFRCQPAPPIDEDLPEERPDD
Nature of the data set: Displacement of [3H]-DPCPX from human adenosine A1 receptor expressed in HEK293 cell membranes at 1 uM measured after 90 mins relative to control. Background: Loss of bound radioactivity is the signal in a displacement assay; it reports binding, not function.

The next data set deals with Liver. Nature of the data set: Metabolic stability in human liver microsomes assessed as metabolic rate at 1 uM preincubated for 5 mins followed by addition of NADPH measured after 3 to 30 mins by LC-MS/MS analysis. The format is ADME, microsome. On the technique in general: Microsomes from liver hold many membrane-bound enzymes, among them those of drug oxidation.
Another data set concerns the target T2, Adenosine receptor A3 (Homo sapiens, UniProt P0DMS8).
T2 sequence (P0DMS8 whole entry): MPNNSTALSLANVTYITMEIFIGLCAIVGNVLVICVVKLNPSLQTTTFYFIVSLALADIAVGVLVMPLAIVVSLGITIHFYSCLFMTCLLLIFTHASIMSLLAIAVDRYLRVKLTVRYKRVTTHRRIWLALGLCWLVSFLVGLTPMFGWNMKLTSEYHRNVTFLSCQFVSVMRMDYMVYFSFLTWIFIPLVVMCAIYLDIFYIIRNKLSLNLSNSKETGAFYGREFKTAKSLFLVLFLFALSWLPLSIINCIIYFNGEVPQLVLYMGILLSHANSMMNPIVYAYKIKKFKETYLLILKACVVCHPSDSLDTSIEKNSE
Nature of the data set: Displacement of [3H]-HEMADO from human adenosine A3 receptor expressed in HEK293 cell membranes measured after 90 mins.

A short description of data set [2]: Cmax in Wistar rat at 10 mg/kg administered via oral gavage by LC/MS/MS analysis. The format is ADME, organism-based. Further details: dose 10 mg/kg, route oral; call rule not given here. Particulars: in vivo. The procedure, abridged: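 Fasted male Wistar rats given 10 mg/kg PO as a suspension in 1% Tween 80, 0.5% w/v NaCMC. Serial plasma sampling (K2EDTA) at 0.25–24 h, acetonitrile precipitation, LC/MS/MS. Non-compartmental analysis per animal; bioavailability calculated against the 3 mg/kg IV group; mean of n=4.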

Data set [3] in a line: AUC (0 to t) in Wistar rat at 3 mg/kg, iv by LC/MS/MS analysis. The format is ADME, organism-based. Conditions: in vivo. Put shortly: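 Overnight-fasted male Wistar rats received a 3 mg/kg tail-vein solution (0.6 mg/mL, 5 mL/kg). Vehicle was 10% NMP with PEG300, Cremophor EL and/or HPβ-CD in 0.1 M acetate buffer, pH 4.2; co-solvents varied by compound. Serial K2EDTA blood samples (n=3/time point) taken 0.008–24 h. Plasma measured by LC/MS/MS; non-compartmental AUC0-t per animal.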

Data set [4] can be described thus: AUC (0 to t) in Wistar rat at 10 mg/kg administered via oral gavage by LC/MS/MS analysis. The format is ADME, organism-based. Conditions: in vivo. Put shortly:
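Male Wistar rats (230 ± 15 g), fasted overnight with water available, given a single oral suspension in 1% Tween 80 and 0.5% NaCMC (1 mg/mL, 10 mL/kg). Serial blood sampling (n=3/time point) at 0.25–24 h into K2EDTA. Plasma proteins precipitated with acetonitrile, then LC/MS/MS. AUC0-t by non-compartmental analysis of individual animals.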

A short description of data set [5]: Volume of distribution at steady state in Wistar rat at 3 mg/kg, iv by LC/MS/MS analysis. Particulars: in vivo, read-out: Vdss. The format is ADME, organism-based. The procedure, abridged:
(§1)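 Male Wistar rats (230 ± 15 g), fasted overnight, given 3 mg/kg IV via tail vein as a solution (0.6 mg/mL, 5 mL/kg) in NMP-based vehicles with acetate buffer pH 4.2. Serial plasma sampling (K2EDTA) from 0.008 to 24 h. Acetonitrile precipitation, then LC/MS/MS. Non-compartmental analysis per animal; mean of n=4.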

Data set [6] can be described thus: Clearance in Wistar rat at 3 mg/kg, iv by LC/MS/MS analysis. The format is ADME, organism-based. Particulars: in vivo. Put shortly:
as §1

Data set [7] is described as follows: Elimination half-life in Wistar rat at 3 mg/kg, iv by LC/MS/MS analysis. The format is ADME, organism-based. Conditions: in vivo, read-out: beta t1/2 (converted). The procedure, abridged:
as §1

Data set [8] can be described thus: Equilibrium aqueous solubility of the compound at pH 2.1 after 4 hrs. The format is physicochemical. Particulars: aqueous medium.
The nature of data set [9]: Equilibrium aqueous solubility of the compound at pH 7.4 after 4 hrs. The format is physicochemical. Particulars: aqueous medium.
For another data set, the target named is Cytochrome P450 2C19 (Homo sapiens, UniProt P33261). Nature of the data set: Inhibition of CYP2C19 in human liver microsomes at 5 to 25 uM using (S)mephenytoin as substrate preincubated for 5 mins with substrate followed by NADPH addition measured after 40 mins by LC-MS/MS analysis. The format is ADME. Particulars: microsomes, 40 min, 25 µM.
Another data set addresses Cytochrome P450 2D6 (Homo sapiens, UniProt P10635). The data set is described as follows: Inhibition of CYP2D6 in human liver microsomes at 5 to 25 uM using dextromethorphan as substrate preincubated for 5 mins with substrate followed by NADPH addition measured after 10 mins by LC-MS/MS analysis. The format is ADME. Particulars: microsomes, 10 min, 25 µM.
The target in another data set is Adenosine receptor A2a (Homo sapiens, UniProt P29274). The data set is described as follows: Antagonist activity at human adenosine A2A receptor expressed in HEK293 cell membranes assessed as decrease in CGS-21680-induced cAMP level pretreated for 15 mins followed by agonist addition for 30 mins. (In general: Changes in cAMP serve as a functional read-out for many G protein-coupled receptors.)

For a further data set, the target named is T3, Adenosine receptor A2b (Homo sapiens, UniProt P29275).
T3 sequence (P29275 whole entry): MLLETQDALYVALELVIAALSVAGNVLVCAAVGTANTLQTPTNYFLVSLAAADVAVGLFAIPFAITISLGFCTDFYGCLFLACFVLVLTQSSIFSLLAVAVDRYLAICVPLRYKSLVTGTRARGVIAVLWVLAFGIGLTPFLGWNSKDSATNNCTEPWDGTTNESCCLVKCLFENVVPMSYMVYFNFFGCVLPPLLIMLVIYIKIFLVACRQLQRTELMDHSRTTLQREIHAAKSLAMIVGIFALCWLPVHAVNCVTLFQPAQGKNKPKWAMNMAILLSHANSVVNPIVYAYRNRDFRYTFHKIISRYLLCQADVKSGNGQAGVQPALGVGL
The data set is described as follows: Antagonist activity at human adenosine A2B receptor expressed in HEK293 cell membranes assessed as decrease in NECA/forskolin-induced cAMP level pretreated for 15 mins followed by agonist addition for 15 mins and subsequent forskolin stimulation measured after 30 mins. The format is functional, cell-based.

In brackets after ≈: the same amount, converted by molar mass. Some results are limits rather than exact numbers.

Sequence of Adenosine receptor A2a (P29274 whole entry): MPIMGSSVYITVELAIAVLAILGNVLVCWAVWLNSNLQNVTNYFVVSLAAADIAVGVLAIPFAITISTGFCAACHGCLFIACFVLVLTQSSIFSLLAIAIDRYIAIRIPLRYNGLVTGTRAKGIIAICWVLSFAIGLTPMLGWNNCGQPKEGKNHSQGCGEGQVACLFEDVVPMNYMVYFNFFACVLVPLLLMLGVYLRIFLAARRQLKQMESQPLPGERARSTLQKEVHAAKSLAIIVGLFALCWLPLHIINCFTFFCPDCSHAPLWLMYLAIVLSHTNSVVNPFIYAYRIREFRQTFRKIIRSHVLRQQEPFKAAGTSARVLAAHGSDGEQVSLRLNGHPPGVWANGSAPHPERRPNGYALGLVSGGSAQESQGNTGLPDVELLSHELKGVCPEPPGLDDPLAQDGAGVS
Sequence of Cytochrome P450 2C19 (P33261 whole entry): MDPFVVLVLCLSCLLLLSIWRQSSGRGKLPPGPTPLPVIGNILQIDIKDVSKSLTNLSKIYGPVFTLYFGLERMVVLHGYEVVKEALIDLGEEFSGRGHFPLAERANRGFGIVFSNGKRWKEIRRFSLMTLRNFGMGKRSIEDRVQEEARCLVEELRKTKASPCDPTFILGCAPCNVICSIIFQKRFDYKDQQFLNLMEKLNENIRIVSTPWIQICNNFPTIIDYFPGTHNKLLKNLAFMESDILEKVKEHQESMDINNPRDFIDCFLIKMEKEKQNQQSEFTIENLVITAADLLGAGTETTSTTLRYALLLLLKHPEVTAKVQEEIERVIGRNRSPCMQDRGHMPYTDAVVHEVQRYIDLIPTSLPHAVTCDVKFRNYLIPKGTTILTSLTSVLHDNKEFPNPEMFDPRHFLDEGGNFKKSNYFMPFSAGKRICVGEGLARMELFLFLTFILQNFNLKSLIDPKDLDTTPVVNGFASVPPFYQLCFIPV
Sequence of Cytochrome P450 2D6 (P10635 whole entry): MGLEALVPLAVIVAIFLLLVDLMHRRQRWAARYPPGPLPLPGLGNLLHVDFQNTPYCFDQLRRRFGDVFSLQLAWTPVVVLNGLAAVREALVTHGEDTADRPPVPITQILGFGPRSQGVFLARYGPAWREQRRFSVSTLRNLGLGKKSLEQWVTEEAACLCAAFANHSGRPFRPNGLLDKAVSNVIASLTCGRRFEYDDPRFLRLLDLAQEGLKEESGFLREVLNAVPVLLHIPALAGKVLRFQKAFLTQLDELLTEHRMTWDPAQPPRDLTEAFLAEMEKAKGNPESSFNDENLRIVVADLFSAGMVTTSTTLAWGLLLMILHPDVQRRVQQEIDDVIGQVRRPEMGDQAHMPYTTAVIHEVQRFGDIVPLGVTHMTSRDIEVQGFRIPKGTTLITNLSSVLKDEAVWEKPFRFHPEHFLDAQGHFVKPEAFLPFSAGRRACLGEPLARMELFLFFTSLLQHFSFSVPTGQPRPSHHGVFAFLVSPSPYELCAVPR

The inhibition is the change of the read-out against control, counted positive when it falls. Usually Ki stands for the equilibrium dissociation constant of an inhibitor or competing ligand from its target. The term Cmax denotes the maximum level reached in the sampled fluid or tissue. A word on the AUC(0-t): it is the area under the concentration-time curve up to a stated or last time point. High values mean high exposure, low ones low exposure. As a reminder, the clearance is the rate of elimination divided by the concentration. High values mean a high capacity for elimination, low ones a low capacity for elimination. For orientation: solubility (thermodynamic) means solubility found after equilibrating the solid with the medium. With `COc1ccc(N2CCOCC2)c2sc(NC(=O)C(C)(C)Oc3ccc(F)c(F)c3)nc12`, the inhibition in data set [1] was found to be 38%. Moreover, the Drug metabolism in the data set with Liver is reported as 0.07 nmol/min/mg. The values for the Ki at Adenosine receptor A3 and at Adenosine receptor A2a were 500 nM and 2.4 nM, respectively. In addition, the highest level in data set [2] (Cmax) was 1330 nM. The AUC(0-t) is 10.7 µM·h in data set [3] and 6.2 µM·h in [4]. For the same compound, the Vd in data set [5] amounted to 2.1 L/kg. In [6], this compound showed a clearance of 10.2 mL/min/kg. In [7], the half-life is 5.5 h. The thermodynamic solubility at 4 h in data set [8] and in data set [9] was less than 6 µM each time. In addition, the “inhibition (INH)” value at Cytochrome P450 2C19 and at Cytochrome P450 2D6 was “Not Active” throughout.
Compound `COc1ccc(N2CCOCC2)c2sc(NC(=O)C(C)(C)Oc3ccc(F)cc3)nc12` yielded an inhibition in [1] of 16%. The Drug metabolism in the data set with Liver was 0.02 nmol/min/mg. Also, the results for the Ki on Adenosine receptor A3 and on Adenosine receptor A2a were 5000 nM and 4.2 nM, respectively. In data set [2], this compound yielded a peak concentration (Cmax) of 190 nM. Also, the figures for the AUC(0-t) in [3] and in data set [4] were 7.6 µM·h and 1.5 µM·h, respectively. Besides, the Vd in data set [5] is 1.4 L/kg. Also, the clearance in data set [6] was 15 mL/min/kg. In [7], the half-life is 6.3 h. Further, the solubility (thermodynamic) at 4 h in data set [8] and in data set [9] was less than 6 µM each time. Moreover, the “inhibition (INH)” value against Cytochrome P450 2C19 and against Cytochrome P450 2D6 was “Not Active” in each case.
In the case of `COc1cnc(N2CCOCC2)c2sc(NC(=O)C(C)(C)Oc3ccc(F)cc3)nc12`, in [1], the inhibition was found to be 46%. For the same compound, the Drug metabolism with Liver is less than 0.04 nmol/min/mg. Besides, the results for the Ki at Adenosine receptor A3, at Adenosine receptor A2b and on Adenosine receptor A2a were 400 nM, 2000 nM and 6.5 nM, respectively. In data set [2], this compound showed a maximum concentration (Cmax) of 1100 nM. Also, the exposure AUC(0-t) stood at 16.4 µM·h in [3] and 12 µM·h in data set [4]. In addition, in data set [5], the Vd was found to be 2.1 L/kg. Further, the clearance in data set [6] came to 6.6 mL/min/kg. Besides, in data set [7], the half-life was 5.4 h. Besides, the thermodynamic solubility at 4 h in data set [8] and in data set [9] was less than 6 µM throughout. For the same compound, the “inhibition (INH)” value at Cytochrome P450 2C19 and on Cytochrome P450 2D6 was “Not Active” each time.
Consider `CCN(CC)C1CCC(C)(C(=O)Nc2nc3c(OC)ccc(N4CCOCC4)c3s2)CC1` (stereo not given), for which the Drug metabolism with Liver is on record as 0.03 nmol/min/mg. Also, the figures for the Ki on Adenosine receptor A2b and at Adenosine receptor A2a were 650 nM and 0.2 nM, respectively. In [2], the highest level (Cmax) was 2020 nM. Besides, the AUC(0-t) is 2.7 µM·h in data set [3] and 5.5 µM·h in data set [4]. Further, in data set [5], the Vd turned out to be 6.1 L/kg. The clearance in data set [6] was 37.2 mL/min/kg. The half-life in [7] was 2.4 h. Further, the results for the thermodynamic solubility at 4 h in [8] and in data set [9] were 1840 µM (≈ 848 µg/mL) and 1590 µM (≈ 731 µg/mL), respectively.
For the compound `COc1ccc(N2CCOCC2)c2sc(NC(=O)C3(C)CCC(C)(O)CC3)nc12` (stereo not given), the Drug metabolism in the data set with Liver was less than 0.04 nmol/min/mg. Also, the Ki at Adenosine receptor A2b is 2000 nM; at Adenosine receptor A2a it was 0.25 nM. The compound further showed a Cmax in [2] of 5400 nM. Also, the results for the AUC(0-t) in data set [3] and in data set [4] were 3.7 µM·h and 7.8 µM·h, respectively. For the same compound, in [5], the Vd was found to be 1.5 L/kg. The clearance in data set [6] turned out to be 32 mL/min/kg. Also, the half-life in data set [7] was 0.6 h. The thermodynamic solubility at 4 h in data set [8] was found to be 139 µM (≈ 58.3 µg/mL); in [9], 114 µM (≈ 47.8 µg/mL).
